What was measured:
Type in all cases: functional
MDA-MB-468 = assay: Growth inhibition of human MDA-MB-468 cells at 10 uM after 48 hrs by coulter counter analysis; settings: MDA-MB-468, 48 h, read-out: GI
Summary of the method: (§1)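 Single-dose NCI 60-line panel screen of test compounds. Cells grown in RPMI 1640 with 10% FBS. Compounds dissolved in DMSO, then diluted in phosphate buffer saline (final DMSO below 1%). Wells run in duplicate at 6 × 10⁴ cells/ml. Controls held PBS and DMSO at matching dilutions. Incubation 48 h at 37 °C under humidified 5% CO2. Cells diluted tenfold in saline and counted by Coulter counter. Percent growth inhibition taken from mean-graph of treated-cell growth.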

SF-539 = assay: Growth inhibition of human SF539 cells at 10 uM after 48 hrs by coulter counter analysis; settings: SF-539, 48 h, read-out: GI; summary of the method: as §1
SK-MEL-28 = assay: Growth inhibition of human SK-MEL-28 cells at 10 uM after 48 hrs by coulter counter analysis; settings: SK-MEL-28, 48 h, read-out: GI; summary of the method: as §1
SNB-19 = assay: Growth inhibition of human SNB19 cells at 10 uM after 48 hrs by coulter counter analysis; settings: SNB-19, 48 h, read-out: GI; summary of the method: as §1
ACHN = assay: Growth inhibition of human ACHN cells at 10 uM after 48 hrs by coulter counter analysis; settings: read-out: GI; summary of the method: as §1
MDA-MB-435 = assay: Growth inhibition of human MDA-MB-435 cells at 10 uM after 48 hrs by coulter counter analysis; settings: MDA-MB-435, 48 h, read-out: GI; summary of the method: as §1
OVCAR-8 = assay: Growth inhibition of human OVCAR8 cells at 10 uM after 48 hrs by coulter counter analysis; settings: OVCAR-8, 48 h, read-out: GI; summary of the method: as §1
T47D = assay: Growth inhibition of human T47D cells at 10 uM after 48 hrs by coulter counter analysis; settings: read-out: GI
Summary of the method: (§2)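 Single-dose screen in the NCI 60 cell line panel. Cells grown in RPMI 1640 with 10% FBS. Compounds dissolved in DMSO and diluted in phosphate buffered saline, final DMSO under 1%. Duplicate wells seeded from culture at 6 × 10⁴ cells/ml. Incubated 48 h at 37 °C, humidified, 5% CO2. Cells diluted tenfold in saline and Coulter-counted. Percent growth inhibition computed against PBS/DMSO controls.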

[1] = Growth inhibition of human NCI-ADR-RES cells at 10 uM after 48 hrs by coulter counter analysis; settings: read-out: GI; summary of the method: as §1
EKVX = assay: Growth inhibition of human EKVX cells at 10 uM after 48 hrs by coulter counter analysis; settings: read-out: GI; summary of the method: as §1
K562 = assay: Growth inhibition of human K562 cells at 10 uM after 48 hrs by coulter counter analysis; settings: K562, 48 h, read-out: GI; summary of the method: as §1
NCI-H226 = assay: Growth inhibition of human NCI-H226 cells at 10 uM after 48 hrs by coulter counter analysis; settings: NCI-H226, 48 h, read-out: GI; summary of the method: as §1
OVCAR-5 = assay: Growth inhibition of human OVCAR5 cells at 10 uM after 48 hrs by coulter counter analysis; settings: OVCAR-5, 48 h, read-out: GI; summary of the method: as §1
BT-549 = assay: Growth inhibition of human BT549 cells at 10 uM after 48 hrs by coulter counter analysis; settings: BT-549, 48 h, read-out: GI; summary of the method: as §1
KM12 = assay: Growth inhibition of human KM12 cells at 10 uM after 48 hrs by coulter counter analysis; settings: KM12, 48 h, read-out: GI; summary of the method: as §1
MDA-MB-231 = assay: Growth inhibition of human MDA-MB-231 cells at 10 uM after 48 hrs by coulter counter analysis; settings: MDA-MB-231, 48 h, read-out: GI; summary of the method: as §1
CAKI-1 = assay: Growth inhibition of human Caki1 cells at 10 uM after 48 hrs by coulter counter analysis; settings: CAKI-1, 48 h, read-out: GI; summary of the method: as §1
HOP-92 = assay: Growth inhibition of human HOP92 cells at 10 uM after 48 hrs by coulter counter analysis; settings: HOP-92, 48 h, read-out: GI; summary of the method: as §1
UO-31 = assay: Growth inhibition of human UO31 cells at 10 uM after 48 hrs by coulter counter analysis; settings: UO-31, 48 h, read-out: GI; summary of the method: as §2
HOP-62 = assay: Growth inhibition of human HOP62 cells at 10 uM after 48 hrs by coulter counter analysis; settings: HOP-62, 48 h, read-out: GI; summary of the method: as §1
LOX IMVI = assay: Growth inhibition of human LOXIMVI cells at 10 uM after 48 hrs by coulter counter analysis; settings: read-out: GI; summary of the method: as §1
SK-MEL-2 = assay: Growth inhibition of human SK-MEL-2 cells at 10 uM after 48 hrs by coulter counter analysis; settings: SK-MEL-2, 48 h, read-out: GI; summary of the method: as §1
A498 = assay: Growth inhibition of human A498 cells at 10 uM after 48 hrs by coulter counter analysis; settings: A498, 48 h, read-out: GI; summary of the method: as §1
SNB-75 = assay: Growth inhibition of human SNB75 cells at 10 uM after 48 hrs by coulter counter analysis; settings: SNB-75, 48 h, read-out: GI; summary of the method: as §2
HCC 2998 = assay: Growth inhibition of human HCC2998 cells at 10 uM after 48 hrs by coulter counter analysis; settings: HCC 2998, 48 h, read-out: GI; summary of the method: as §1
SN12C = assay: Growth inhibition of human SN12C cells at 10 uM after 48 hrs by coulter counter analysis; settings: read-out: GI; summary of the method: as §1
NCI-H522 = assay: Growth inhibition of human NCI-H522 cells at 10 uM after 48 hrs by coulter counter analysis; settings: NCI-H522, 48 h, read-out: GI; summary of the method: as §1
786-0 = assay: Growth inhibition of human 786-0 cells at 10 uM after 48 hrs by coulter counter analysis; settings: 786-0, 48 h, read-out: GI; summary of the method: as §1
OVCAR-3 = assay: Growth inhibition of human OVCAR3 cells at 10 uM after 48 hrs by coulter counter analysis; settings: OVCAR-3, 48 h, read-out: GI; summary of the method: as §1
SK-MEL-5 = assay: Growth inhibition of human SK-MEL-5 cells at 10 uM after 48 hrs by coulter counter analysis; settings: SK-MEL-5, 48 h, read-out: GI; summary of the method: as §1
HT-29 = assay: Growth inhibition of human HT-29 cells at 10 uM after 48 hrs by coulter counter analysis; settings: HT-29, 48 h, read-out: GI; summary of the method: as §1
A549 = assay: Growth inhibition of human A549/ATCC cells at 10 uM after 48 hrs by coulter counter analysis; settings: A549, 48 h, read-out: GI; summary of the method: as §1
NCI-H460 = assay: Growth inhibition of human NCI-H460 cells at 10 uM after 48 hrs by coulter counter analysis; settings: NCI-H460, 48 h, read-out: GI; summary of the method: as §1
OVCAR-4 = assay: Growth inhibition of human OVCAR4 cells at 10 uM after 48 hrs by coulter counter analysis; settings: OVCAR-4, 48 h, read-out: GI; summary of the method: as §1

SMILES	inhibition of growth at 10 µM (SF-539) [%]	inhibition of growth at 10 µM (SK-MEL-28) [%]	inhibition of growth at 10 µM (SNB-19) [%]	inhibition of growth at 10 µM (ACHN) [%]	inhibition of growth at 10 µM (MDA-MB-435) [%]	inhibition of growth at 10 µM (OVCAR-8) [%]	inhibition of growth at 10 µM (T47D) [%]	inhibition of growth at 10 µM [1] [%]	inhibition of growth at 10 µM (EKVX) [%]	inhibition of growth at 10 µM (K562) [%]	inhibition of growth at 10 µM (NCI-H226) [%]	inhibition of growth at 10 µM (OVCAR-5) [%]	inhibition of growth at 10 µM (BT-549) [%]	inhibition of growth at 10 µM (KM12) [%]	inhibition of growth at 10 µM (MDA-MB-231) [%]	inhibition of growth at 10 µM (CAKI-1) [%]	inhibition of growth at 10 µM (UO-31) [%]	inhibition of growth at 10 µM (HOP-62) [%]	inhibition of growth at 10 µM (LOX IMVI) [%]	inhibition of growth at 10 µM (SK-MEL-2) [%]	also measured
CCOC(=O)c1sc(NC(=O)CCN2CCN(c3ccccc3)CC2)nc1C	< 10	< 10	< 10	< 10	< 10	< 10	< 10	< 10	< 10	< 10	< 10	< 10	< 10	< 10	< 10	< 10	19.7	< 10	< 10	< 10	inhibition of growth at 10 µM (MDA-MB-468): < 10%; inhibition of growth at 10 µM (HOP-92): 17.5%; inhibition of growth at 10 µM (A498): 12.8%; inhibition of growth at 10 µM (SNB-75): < 10%; inhibition of growth at 10 µM (HCC 2998): < 10%; inhibition of growth at 10 µM (SN12C): < 10%; inhibition of growth at 10 µM (NCI-H522): < 10%; inhibition of growth at 10 µM (786-0): < 10%; inhibition of growth at 10 µM (OVCAR-3): < 10%; inhibition of growth at 10 µM (SK-MEL-5): < 10%; inhibition of growth at 10 µM (HT-29): < 10%; inhibition of growth at 10 µM (A549): < 10%; inhibition of growth at 10 µM (NCI-H460): < 10%; inhibition of growth at 10 µM (OVCAR-4): < 10%
O=C(CCCl)Nc1nc(-c2ccccc2)cs1	81.5	19.4	29.3	50.7	68.2	56.1	55.2	59.6	24.1	69.3	29.3	35.7	74.5	52.6	53.5	69.3	83.2	51.4	47.8	71.2	inhibition of growth at 10 µM (A498): 78.4%; inhibition of growth at 10 µM (SNB-75): 60.6%; inhibition of growth at 10 µM (HCC 2998): 15.8%; inhibition of growth at 10 µM (SN12C): 57.2%; inhibition of growth at 10 µM (786-0): 36.7%; inhibition of growth at 10 µM (OVCAR-3): 98%; inhibition of growth at 10 µM (SK-MEL-5): 48.9%; inhibition of growth at 10 µM (HT-29): 76.1%; inhibition of growth at 10 µM (A549): 53.1%; inhibition of growth at 10 µM (NCI-H460): 63.6%; inhibition of growth at 10 µM (OVCAR-4): 24.8%
